Screening results as filed in PubChem BioAssay.
T cell modulator = modulators of CD8 T cell-vesicle binding, primary screen, mouse 2C CD8+ T cells, flow cytometry; actives 0.068% (n = 330,000); response (vesicle binding), % at 7 µM; 2C CD8+ T cell-vesicle binding; hits give low values;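 active = response, share of CD8 T cells binding vesicles, and their 90th percentile fluorescence all below set limits, cut at about 80% in these data, passing the limit was not always enough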;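 note: values below 100% mean blocked vesicle binding to the CD8+ T cells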
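Assay system – 2C mouse CD8+ T cells · Also added – QL9-loaded Drosophila micro-vesicles · Timing – Cell–vesicle co-incubation 1.5 h at 37 °C, staining 20 min on ice · Signal – flow cytometry of vesicle-bound cells · Measure – percent CD8+ FL2 mean versus row control · Controls – Peptide-free naked vesicles (low) and QL9 vesicles with 0.7% DMSO vehicle (high)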
Rtt109 HAT inh = inhibitors of C. albicans Rtt109/Vps75 HAT, primary screen, biochemical, ThioGlo CoA-SH fluorescence, plate reader | purified Rtt109/Vps75, 4 h | inhibition, % at 34.9 µM | actives 0.16% (n = 330,000) | AID 540336, 2011;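 active = inhibition of at least 50% in every replicate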
JMJD2C inh = inhibitors of GASC-1 histone demethylase, primary screen, biochemical, fluorescence, DELFIA europium; inhibition, % at 2.35 µM; Lysine-specific demethylase 4C (Homo sapiens), Q9H3R0; GST-JMJD2C(1-420) H3K9me3 demethylation; actives 0.069% (n = 330,000); AID 2099, 2009;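 active = more than half of a compound's replicate wells show inhibition beyond 50%, single wells judged on their own value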;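 note: signal counts dimethyl H3K9 product captured on neutravidin plate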
Target sequence (Q9H3R0 1-420 limits assumed): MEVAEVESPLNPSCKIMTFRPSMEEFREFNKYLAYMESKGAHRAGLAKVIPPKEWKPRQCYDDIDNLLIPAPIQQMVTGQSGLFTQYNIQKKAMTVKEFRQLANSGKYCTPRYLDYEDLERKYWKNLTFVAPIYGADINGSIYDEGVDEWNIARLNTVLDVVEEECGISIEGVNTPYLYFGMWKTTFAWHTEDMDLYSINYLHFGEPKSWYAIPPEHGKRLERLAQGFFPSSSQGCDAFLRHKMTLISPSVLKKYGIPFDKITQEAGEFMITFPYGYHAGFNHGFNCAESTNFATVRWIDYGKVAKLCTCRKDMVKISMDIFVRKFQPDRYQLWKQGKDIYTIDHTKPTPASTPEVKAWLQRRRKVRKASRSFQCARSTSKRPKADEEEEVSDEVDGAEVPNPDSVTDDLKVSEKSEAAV
GRIN3A LBD mod = binders of NR3A ligand-binding domain, primary screen, biophysical, differential scanning fluorimetry, uHTS. actives 2.5% (n = 340,000). Glutamate receptor ionotropic, NMDA 3A (GRIN3A) ligand-binding domain. Tm shift relative to glycine control, % at 25 µM. AID 1259313, 2017. NR3A LBD differential scanning fluorimetry, Tm shift; 0% = protein alone, 100% = glycine-bound protein;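 active = melting temperature shift of at least 10% of the positive control shift, at one fixed dose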
Each line names hits and unclear results; the compound was inactive in the other large screens. Compounds with a hit are over-represented: about 2.8% of the library has one in this group of screens.

CCOC(=O)c1ccc(NC(=O)CSc2nnc(NC(=O)c3ccc(S(=O)(=O)N4CCOCC4)cc3)s2)cc1	GRIN3A LBD mod 37
Cc1cc(C)cc(NC(=O)Nc2ccc(-n3ccc(C(F)(F)F)n3)cc2)c1	GRIN3A LBD mod 17
C=CCOC(=O)C1=C(C)NC(SCC(=O)Nc2ccc(C)c(Cl)c2)=C(C#N)C1c1ccco1 (stereo not given)	GRIN3A LBD mod 20
C=CCn1c(O)c(N=Nc2ccccc2)c2ccccc21	none
COc1cc(/C=N/NC(=O)c2sc(N)c(C#N)c2C)cc(Br)c1O	GRIN3A LBD mod 16
CC(=O)Nc1ccc(-c2csc(NC(=O)C3CSC4(C)CCC(=O)N34)n2)cc1 (stereo not given)	none
CCOc1cc(N2CCOCC2)c(OCC)cc1NC(=O)CN1C(=O)NC(CC)(c2ccc(F)cc2)C1=O (stereo not given)	none (no result: T cell modulator, JMJD2C inh)
Cc1ccc(SCC(=O)Nc2ccc(-c3nc4ccccc4[nH]3)cc2)cc1	GRIN3A LBD mod 35
O=C(O)CN1C(=O)/C(=C\c2cccc(OCc3ccccc3F)c2)SC1=S	GRIN3A LBD mod 31
Cc1ccc(NC(=O)CCC(=O)NNC(=S)Nc2ccccc2)c(C)c1	none
CC(C)NC(=O)N(C)C[C@H]1Oc2ccc(NC(=O)CCC(F)(F)F)cc2C(=O)N([C@H](C)CO)C[C@@H]1C	GRIN3A LBD mod 12.9
O=C(c1ccc(O)c(Cl)c1)N1CCN(S(=O)(=O)c2ccccc2)CC1	none
O=C(Cc1cccs1)Nc1cccc(C(=O)Nc2ccc(C(=O)O)cc2)c1	GRIN3A LBD mod 22.7
N#CCCN1CCN(CCC#N)C1=S	none (no result: T cell modulator, JMJD2C inh)
COc1ccccc1N=CC=C1OC(C)(C)C(C)(C)O1	none
Nc1nc(Nc2ccc(Cl)cc2)nc2ccccc12	GRIN3A LBD mod 39
O=c1c(Cl)c(N/N=C/c2ccc(Cl)cc2)cnn1-c1ccccc1	GRIN3A LBD mod 16 (no result: Rtt109 HAT inh)
Nc1nc(CSC(=S)N2CCOCC2)nc(Nc2ccccc2)n1	none
C/C(=N\Nc1ccc([N+](=O)[O-])cc1)c1ccc(O)cc1	GRIN3A LBD mod 23
NC(=O)c1sc2nc(-c3cccnc3)ccc2c1N	none (no result: Rtt109 HAT inh)
COc1ccc(NC(=O)O/N=C/c2ccc(Br)cc2)cc1	GRIN3A LBD mod 34
N#CCC(=N)N1CCN(c2cccc(Cl)c2)CC1	GRIN3A LBD mod 12.2
COc1ccc(S(=O)(=O)Nc2ccc3c(c2)C(=O)N([C@H](C)CO)C[C@H](C)[C@H](CN(C)Cc2ccc(C(=O)O)cc2)O3)cc1	JMJD2C inh 51
COc1cccc(Oc2cn[nH]c2-c2ccc(O)cc2O)c1	GRIN3A LBD mod 28.3
O=C(NC(NC(=S)Nc1ccc(Cl)c(Cl)c1)C(Cl)(Cl)Cl)c1ccco1 (stereo not given)	none
O=C(Nc1cccc([N+](=O)[O-])c1)Nc1cccs1	GRIN3A LBD mod 19
Cc1ccc2c(Cl)cc(Cl)c(OCC(=O)Nc3cccc(S(N)(=O)=O)c3)c2n1	GRIN3A LBD mod 11
CC(=O)OCC(=O)C1(O)CCC2C3CCC4=CC(=O)CCC4(C)C3(Cl)C(O)CC21C (stereo not given)	none (no result: T cell modulator, JMJD2C inh)
O=C(NCc1n[nH]c(=O)c2ccccc12)C1CC(=O)N(c2ccccc2)C1 (stereo not given)	none
CCOc1ccc(C)cc1S(=O)(=O)n1cnc2ccccc21	none
O=C(N/N=C/c1ccccc1)c1ccc(NC(=O)c2ccc(F)cc2)cc1	GRIN3A LBD mod 33
COc1ccc(C(=O)N/N=C/c2ccc(OC)c(COc3ccc(F)cc3F)c2)cc1	GRIN3A LBD mod 15
CC(C)(C)n1nc2c(c1NC(=O)c1c(F)cccc1F)CS(=O)(=O)C2	none
O=C(N/N=C/c1ccc2c(c1)OCO2)c1ccc(NC(=O)c2ccc(F)cc2)cc1	GRIN3A LBD mod 19
CC(C(=O)OCC(=O)c1ccc([N+](=O)[O-])cc1)N1C(=O)C2C3CCC(C3)C2C1=O (stereo not given)	Rtt109 HAT inh 108
CCOc1ccc2nc(SCC(=O)Nc3ccc4c(c3)OCO4)sc2c1	GRIN3A LBD mod 19
CC1(C)C(/C=C/C=C/C=C/C=C2\N(CCCCS(=O)(=O)O)c3ccc4ccccc4c3C2(C)C)=[N+](CCCCS(=O)(=O)[O-])c2ccc3ccccc3c21	none (no result: JMJD2C inh)
C#CCOCCOCCOCCNc1nc(N2CCN(C(=O)[C@H](CCCN=C(N)N)n3cc(C(N)[C@@H](C)CC)nn3)CC2)nc(N2CCN(C(=O)[C@H](CCCCN)n3cc([C@@H](N)[C@H](C)CC)nn3)CC2)n1 (stereo not given in full)	Rtt109 HAT inh 54
O=C(c1ccc(O)c(Br)c1)c1cc(Br)ccc1O	none (no result: T cell modulator, JMJD2C inh)
CC(C)C[C@@H](CN1CCCC1CN1C(=S)NC[C@@H]1Cc1ccc(O)cc1)N1C[C@H](Cc2ccccc2)N(CCc2ccccc2)C1=S (stereo not given in full)	none (no result: T cell modulator, JMJD2C inh)
Cc1ccc(-c2n[nH]c(S(C)(=O)=O)c2C#N)cc1	GRIN3A LBD mod 23
CC(C)CN1C(=O)C(=O)N(CC(=O)N2CCN(c3ccccc3)CC2)C1=O	none
COc1ccc(CN2CCNC(=O)C2CC(=O)NC2CCCC2)c(OC)c1 (stereo not given)	none
O=C(/C=C/c1cccc([N+](=O)[O-])c1)c1ccco1	none
